The target in series [1] is T1, Cannabinoid receptor 1 (Homo sapiens, UniProt P21554). The experiment in a line: Positive allosteric modulatory activity at human CB1R expressed in CHO-K1 cells assessed as increase in CP55940-induced beta-arrestin2 recruitment after 90 mins in presence of CP55940 at EC20 concentration by pathhunter beta-arrestin assay relative to control. It is filed as cell-based. In a few lines:
(§1)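 Read-out was chemiluminescent β-arrestin2 recruitment, fit with a 4-parameter regression. n = 1–3 independent experiments in duplicate.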

For series [2], the target named is T1, Cannabinoid receptor 1. In words: Positive allosteric modulatory activity at human CB1R expressed in CHO-K1 cells assessed as increase in CP55940-induced inhibition of forskolin-induced cAMP accumulation after 90 mins in presence of 100 nM CP55940 by hit-hunter cAMP assay. It is filed as functional, cell-based. In outline:
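Uses the HitHunter CHO-K1 hCB1R cAMP set-up above. Data normalized to % forskolin, 4-parameter fit. n ≥ 6, triplicate.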

The target in series [3] is Cannabinoid receptor 1 (Rattus norvegicus) (UniProt P20272). In words: Positive allosteric modulatory activity at N-terminal GFP-tagged rat CB1R receptor expressed in HEK293 cells assessed as increase in CP55940-induced inhibition of forskolin-induced cAMP accumulation by measuring Emax for cAMP accumulation at low concentration of CP55940 at 0.001 microM after 30 mins by TR-FRET assay relative to forskolin. It is filed as functional, cell-based.

The target is the same in series [4]. The experiment in a line: Positive allosteric modulatory activity at N-terminal GFP-tagged rat CB1R receptor expressed in HEK293 cells assessed as increase in CP55940-induced inhibition of forskolin-induced cAMP accumulation by measuring Emax for cAMP accumulation at low concentration of CP55940 at 0.1 microM after 30 mins by TR-FRET assay relative to forskolin. It counts as functional, cell-based.

Series [5] concerns the target T1, Cannabinoid receptor 1. In words: Agonist activity at human CB1 receptor expressed in CHO cell membranes assessed as increase in G-protein coupling by measuring [35S]GTPgammaS binding after 90 mins in presence of [35S]GTPgammaS by liquid scintillation analysis. It is filed as functional. In outline:
(§2)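 [35S]GTPγS binding to G protein in membranes from CHO cells stably expressing human CB1R, with test compound given alone. Data fit to a variable-slope 4-parameter nonlinear regression. n = 4–6 independent experiments in duplicate.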

The conditions of series [6]: rat, microsomes, 1 µM.
Series [7] has as its target Cannabinoid receptor 1 (Rattus norvegicus) (UniProt P20272). In words: Allosteric agonist activity at N-terminal GFP-tagged rat CB1R expressed in HEK293 cells assessed as inhibition of forskolin-induced cAMP production by measuring cAMP accumulation at minimal level at higher concentrations after 30 min by TR-FRET assay relative to forskolin. It is filed as functional, cell-based. In outline:
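HEK293 cells stably expressing N-terminal GFP-tagged rat CB1R were trypsin-EDTA dissociated and resuspended in HBSS with 0.1% BSA and 0.5mM IBMX at 500 cells/well. Cells got 5μM forskolin plus compound (1 pM – 10 μM) alone for 30 min. 4-parameter fit; Emin is the lower plateau. n ≥ 3, triplicate.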

For series [8], the system named is Mus musculus. The experiment in a line: Antiallodynic activity against CFA-induced mechanical allodynia CB1 receptor knockout CD1 mouse assessed as effect on ipsilateral paw withdrawal threshold at 30 mg/kg, ip measured for 0.5 to 4 hrs by Von Frey test. It counts as functional, organism-based. In outline:
(§3)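 Time course in the CFA model at 30 mg/kg i.p. Ipsilateral and contralateral mechanical paw withdrawal thresholds were followed from 30 min to 4 h post-injection in wild-type and CB1 knockout mice. Compared with vehicle by ANOVA and Bonferroni post hoc tests.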

The target of series [9] is T1, Cannabinoid receptor 1. In words: Agonist activity at human CB1 receptor expressed in CHO cell membranes assessed as increase in G-protein coupling by measuring [35S]GTPgammaS binding after 90 mins in presence of [35S]GTPgammaS by liquid scintillation analysis relative to control. It is filed as functional. In outline: as §2
For series [10], the target named is T1, Cannabinoid receptor 1. In words: Positive allosteric modulatory activity at human CB1R expressed in CHO-K1 cells assessed as increase in CP55940-induced beta-arrestin2 recruitment after 90 mins in presence of CP55940 at EC20 concentration by pathhunter beta-arrestin assay. It is filed as cell-based. In a few lines:
as §1

Series [11] relates to Mus musculus. In words: Antiallodynic activity against CFA-induced mechanical allodynia CD1 mouse model assessed as increase in ipsilateral paw withdrawal threshold at 3 to 30 mg/kg, ip measured every 3 hrs for 2 days post treatment by Von Frey test. It is filed as functional, organism-based. In outline:
(§4)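 Mice received CFA injection into one paw. Mechanical paw withdrawal thresholds were measured in the injected (ipsilateral) and contralateral paws after i.p. compound at 0.1, 0.3, 1, 3, 10 or 30 mg/kg, compared with vehicle-treated groups at the same times.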

In series [12] the target is Cannabinoid receptor 1 (Rattus norvegicus) (UniProt P20272). In words: Positive allosteric modulatory activity at N-terminal GFP-tagged rat CB1R receptor expressed in HEK293 cells assessed as leftward shift in CP55940 dependent concentration response curve for inhibition of forskolin-induced cAMP accumulation after 30 mins by TR-FRET assay. It is filed as functional, cell-based.

The conditions of series [13]: human, microsomes, 1 µM.
Series [14] deals with Mus musculus. The experiment in a line: Antinociceptive activity in C57BL/6 mouse at 3 to 10 mg/kg, ip after 20 mins post treatment by warm water tail-flick assay. It is filed as functional, organism-based.
Series [15] concerns Mus musculus. The experiment in a line: Effect on contralateral paw withdrawl threshold in CFA-induced mechanical allodynia CD1 mouse model at 0.1 to 30 mg/kg, ip measured every 3 hrs for 2 days post treatment by Von Frey test. It counts as ADME, organism-based. The note with it: in vivo, 48 h. In a few lines:
as §4

The subject of series [16] is Mus musculus. In words: Antiallodynic activity in ip dosed CFA-induced mechanical allodynia CD1 mouse model assessed as increase in ipsilateral paw withdrawal threshold measured every 3 hrs for 2 days post treatment by Von Frey test. It counts as functional, organism-based. In a few lines:
as §4

In series [17] the target is T1, Cannabinoid receptor 1. The experiment in a line: Positive allosteric modulatory activity at human CB1R expressed in CHO-K1 cells assessed as increase in CP55940-induced inhibition of forskolin-stimulated cAMP production after 30 mins in presence of CP55940 at EC20 concentration by hit-hunter cAMP assay. It is filed as functional, cell-based. In outline:
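Read-out was chemiluminescent cAMP detection, fit with a variable-slope 4-parameter regression. n = 1–3 independent experiments in duplicate.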

Series [18] relates to Mus musculus. In words: Antiallodynic activity against CFA-induced mechanical allodynia CD1 mouse model assessed as effect on ipsilateral paw withdrawal threshold at 0.3 mg/kg, ip measured every 3 hrs for 2 days post treatment by Von Frey test. It counts as functional, organism-based. In outline:
as §4

The target in series [19] is Cannabinoid receptor 1 (Rattus norvegicus) (UniProt P20272). The experiment in a line: Positive allosteric modulatory activity at N-terminal GFP-tagged rat CB1R receptor expressed in HEK293 cells assessed as increase in CP55940-induced inhibition of forskolin-induced cAMP accumulation by measuring Emax for cAMP accumulation at low concentrations of CP55940 at 0.03 microM after 30 mins by TR-FRET assay relative to forskolin. It counts as functional, cell-based.

In series [20] the test system is Mus musculus. In words: Antiallodynic activity against CFA-induced mechanical allodynia CD1 mouse model assessed as increase in ipsilateral paw withdrawal threshold at 30 mg/kg, ip by Von Frey test. It is filed as functional, organism-based. To be noted: TDE = time-dependent effect. In a few lines: as §3

Consider 2 molecules from ChEMBL document CHEMBL4376840, “Application of Fluorine- and Nitrogen-Walk Approaches: Defining the Structural and Functional Diversity of 2-Phenylindole Class of Cannabinoid 1 Receptor Positive Allosteric Modulators” (J Med Chem, 2020).

Active and inactive are the calls of the source.

Sequence of Cannabinoid receptor 1 (Rattus norvegicus) (P20272 whole entry): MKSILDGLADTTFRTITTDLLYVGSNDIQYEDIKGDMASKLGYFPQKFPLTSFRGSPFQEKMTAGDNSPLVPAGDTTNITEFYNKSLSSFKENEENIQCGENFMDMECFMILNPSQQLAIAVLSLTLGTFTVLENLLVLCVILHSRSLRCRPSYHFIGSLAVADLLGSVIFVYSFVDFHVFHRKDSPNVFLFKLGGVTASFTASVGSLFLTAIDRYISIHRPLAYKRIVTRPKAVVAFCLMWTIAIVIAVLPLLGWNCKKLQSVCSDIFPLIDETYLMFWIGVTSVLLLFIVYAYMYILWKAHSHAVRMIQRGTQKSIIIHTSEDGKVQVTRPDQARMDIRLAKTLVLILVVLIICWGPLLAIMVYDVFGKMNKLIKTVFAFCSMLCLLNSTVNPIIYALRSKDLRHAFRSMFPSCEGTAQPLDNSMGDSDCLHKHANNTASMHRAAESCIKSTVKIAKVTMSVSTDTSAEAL
T1 sequence (P21554 whole entry): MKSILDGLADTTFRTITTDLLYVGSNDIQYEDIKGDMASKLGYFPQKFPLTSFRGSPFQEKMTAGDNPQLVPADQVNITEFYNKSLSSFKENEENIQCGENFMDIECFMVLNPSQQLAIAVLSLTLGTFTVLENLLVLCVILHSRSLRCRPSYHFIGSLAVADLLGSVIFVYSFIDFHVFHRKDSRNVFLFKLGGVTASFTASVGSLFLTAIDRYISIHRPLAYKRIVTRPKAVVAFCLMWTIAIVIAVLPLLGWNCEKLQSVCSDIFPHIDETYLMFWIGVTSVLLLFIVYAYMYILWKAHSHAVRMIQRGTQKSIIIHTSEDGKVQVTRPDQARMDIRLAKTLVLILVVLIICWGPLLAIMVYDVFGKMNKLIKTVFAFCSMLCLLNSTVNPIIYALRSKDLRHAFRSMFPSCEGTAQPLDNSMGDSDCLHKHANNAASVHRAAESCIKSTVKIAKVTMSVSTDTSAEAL

Regarding `O=[N+]([O-])CC(c1ccccc1F)c1c(-c2cccc(F)c2)[nH]c2cc(F)ccc12` (centres undefined), the maximum response (Emax) worked out at 71% on Cannabinoid receptor 1 [1]; 76% in series [3]; 46% in series [4]; 81% on Cannabinoid receptor 1 [9]; 58% in series [19]. Also, the EC50 at Cannabinoid receptor 1 [2] stood at 2.2 nM; on Cannabinoid receptor 1 [5], 47 nM; at Cannabinoid receptor 1 [10], 750 nM; at Cannabinoid receptor 1 [17] it was 28 nM. Further, the CLH in series [6] came out at 248 µL/min; in [13] it was 44.9 µL/min. The Emin in series [7] was 32%. Also, the result with Mus musculus [8] and in the series on Mus musculus [18] was inactive. The result with Mus musculus [11] and in the series on Mus musculus [14] was Active. The Activity entry was “Dose-dependent effect” in series [12], “Non-Toxic” with Mus musculus [15], “Dose-dependent effect” in the series with Mus musculus [16] and “Tde” in the series on Mus musculus [20].

As for `O=[N+]([O-])CC(c1ccccc1F)c1c(-c2cccc(F)c2)[nH]c2c(F)cccc12` (centres undefined), the Emax was determined as 82% at Cannabinoid receptor 1 [1]; 74% in [3]; 52% in series [4]; 84% on Cannabinoid receptor 1 [9]; 63% in series [19]. Moreover, the EC50 at Cannabinoid receptor 1 [2] amounted to 1.7 nM; at Cannabinoid receptor 1 [5], 33 nM; on Cannabinoid receptor 1 [10], 510 nM; on Cannabinoid receptor 1 [17], 9.1 nM. The Emin in series [7] turned out to be 30%. Further, the result with Mus musculus [8] and with Mus musculus [18] was inactive. The outcome in the series on Mus musculus [11] and with Mus musculus [14] was Active. Further, the Activity entry in [12] was “Dose-dependent effect”; in the series on Mus musculus [15] it was “Non-Toxic”; in the series on Mus musculus [16], “Dose-dependent effect”; with Mus musculus [20], “Tde”. In [13], this molecule showed a CLH of 44.4 µL/min.
